Source: PubChem
OX1R antag-1 = blocks the human orexin 1 receptor; O43613; CHO/OX1R cells, Fluo-8 calcium fluorescence, orexin A; inhibition, % at 5 µM; actives 0.43% (n = 330,000); AID 434989;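 active = inhibition above its plate's threshold, mean inhibition of all tested compounds on the plate plus 3 SD, cut at about 37% in these data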;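 note: 0% = orexin A challenge wells and 100% = SB-334867-A antagonist wells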
Target sequence (O43613 whole entry, looked up): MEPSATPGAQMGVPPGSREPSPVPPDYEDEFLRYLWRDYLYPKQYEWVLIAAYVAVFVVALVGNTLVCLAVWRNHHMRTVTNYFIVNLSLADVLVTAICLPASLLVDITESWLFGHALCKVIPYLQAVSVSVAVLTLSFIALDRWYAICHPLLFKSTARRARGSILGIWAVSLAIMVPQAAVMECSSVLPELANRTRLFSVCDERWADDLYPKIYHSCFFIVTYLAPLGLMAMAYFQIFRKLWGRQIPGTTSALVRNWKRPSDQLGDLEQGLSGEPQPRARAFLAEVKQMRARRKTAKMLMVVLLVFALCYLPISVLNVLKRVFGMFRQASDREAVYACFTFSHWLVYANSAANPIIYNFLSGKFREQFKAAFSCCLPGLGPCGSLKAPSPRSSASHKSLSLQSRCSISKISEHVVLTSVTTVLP
OX1R antag-2 = antagonists of human orexin 1 receptor (OX1R); OX1R-expressing cells, FRET antagonist read-out; inhibition, % at 6.6 µM; actives 1.8% (n = 330,000); in the data active = inhibition mostly above about 38%, no sharp cut-off; inactive = mostly below about 40%;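 note: 0% = agonist challenge alone and 100% = reference antagonist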
NTR1 agonist = NTR1 (human) agonism. P30989. NTR1-U2OS beta-arrestin-GFP spot imaging, agonist mode. activation, % at 20 µM. actives 0.17% (n = 330,000). AID 493036;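 active = activation at or above 40% of the spot to cytoplasm intensity ratio, with at least 20 cells analyzed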;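 note: 0% = DMSO without peptide and 100% = 100 nM NTR1 peptide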
CHO parental Ca = counter-screen: ATP calcium response change in parental CHO cells; parental CHO-K1, ATP-induced calcium, Fluo-8 fluorescence; inhibition, % at 5.6 µM; actives 0.63% (n = 330,000); AID 463079;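 active = inhibition above that plate's mean sample inhibition plus 3 SD, cut at about 26% in these data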;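 note: 0% = ATP-challenged DMSO wells and 100% = DMSO wells without ATP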
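Test system: parental CHO cells; detection: calcium-sensitive Fluo-8 fluorescence; evaluation: percent inhibition of calcium signal; also added: ATP as calcium-mobilizing challenge; repeats: one well per compound; control set: ATP-challenged DMSO wells low, unchallenged DMSO wells high; compound: single nominal dose of 5.6 µM per compound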
TAAR1 ag = agonists of human TAAR1; Q96RJ0; CHO RD-HGA16 TAAR1, Fluo-8 calcium fluorescence; vehicle wells 0%, saturating PEA agonist 100%; activation, % at 3 µM; actives 0.99% (n = 360,000); AID 624467;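 active = activation above the mean activation of all test compounds in the run plus 3 SD, cut at about 38% in these data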
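Repeats: no replicates (n 1) | Material: CHO-derived RD-HGA16 cells with stable Gα16 and human TAAR1 | Technique: Kinetic Fluo-8 calcium fluorescence | Schedule: 17-24 h seeding, 75 min 37 °C dye, 30 min RT | Evaluation: % activation from peak over basal fluorescence ratio, DMSO-to-PEA scaled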
TAAR1 antagonist = human TAAR1 antagonism | CHO RD-HGA16 TAAR1, Fluo-8 calcium fluorescence, antagonist | Q96RJ0 | actives 1.5% (n = 360,000) | inhibition, % at 3 µM | AID 624466;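 active = inhibition above a per-plate cutoff, the mean inhibition of test compounds on that plate plus 3 SD, cut at about 49% in these data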;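 note: 0% = DMSO plus EC80 beta-PEA response and 100% = DMSO alone without agonist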
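System: RD-HGA16 CHO cells with stable hTAAR1 and Gα16 | Probe or stimulus: EC80 β-phenethylamine stimulus | Dosing: 3 µM, single point | Times: Dye loading 75 min at 37 °C, then 30 min room temperature | Measured by: Fluo-8 calcium-sensitive fluorescence | Read-out basis: % inhibition of agonist calcium response | Replicates: n of 1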
* hit, by the source's call; · = not tested or not shown. This is a sample that favours compounds with a hit; in the whole collection about 4% have one here.

SMILES | OX1R antag-1 | OX1R antag-2 | NTR1 agonist | CHO parental Ca | TAAR1 ag | TAAR1 antagonist
O=C(Nc1nc(-c2cc3ccccc3o2)cs1)c1ccc(S(=O)(=O)N2CCCC2)cc1 | 6 | 43 | 5 | 10 | 5 | 24
Cc1cc(C)n2nc(SCC(=O)Nc3ccc(F)cc3[N+](=O)[O-])nc2n1 | -19 | 29* | 0 | -14 | 1 | -17
C1=C(CCNc2ncnc3c2[nH]c2ccccc23)CCCC1 | 16 | 46 | · | 69* | 16 | 41
CC(=O)Nc1ccc(OCC(O)Cn2c3ccccc3c3ccccc32)cc1 (stereo not given) | 5 | 12 | 3 | -4 | 22 | -8
O=C(Nc1nccs1)[C@@H]1CCCN1S(=O)(=O)c1ccccc1F | · | · | -1 | · | 2 | -14
C#CCn1c(=NC(=O)c2cccs2)sc2cccc(OC)c21 | -41 | 66* | 4 | 12 | 0 | 14
CCCN1C(=O)c2ccc(C(=O)NC3=NCCS3)cc2C1=O | -43 | 45* | 0 | -12 | -2 | 1
COc1ccc(C(=O)/C=C2/C(=O)Nc3ccccc32)cc1 | · | · | 28 | · | 5 | 9
O=C1C(Nc2ccccc2)=C/C(=N/S(=O)(=O)c2cccs2)c2ccccc21 | -21 | 40 | · | -23 | · | ·
Cc1nc2ccc(C(=O)Nc3cccc(OCC(=O)N(C)C)c3)cn2c1N(C)CC1CCCCC1 | · | · | · | · | 7 | 31
CCOC(=O)c1cc(-c2ccncc2)nc2c1c(C)nn2C | -33 | 16 | 1 | -15 | 2 | -30
COc1ccc(CNC(=O)CN2C(=O)c3ccc([N+](=O)[O-])cc3C2=O)cc1 | -22 | 76* | 1 | -12 | 6 | -7
O=C(CSCc1cccc(Br)c1)N=Nc1c(O)[nH]c2ccccc12 | 5 | 51* | 5 | -16 | 2 | 12
CC(=O)c1sc(NC(=O)C2CCCN2S(=O)(=O)c2ccccc2F)nc1C (stereo not given) | 37 | 37* | 0 | -18 | 2 | -6
COc1ccc(C(=O)Nc2ccc3c(c2)OCO3)cc1S(=O)(=O)N1CCOCC1 | · | · | · | · | 9 | -28
Cc1ccc(NC(=O)CSCC(=O)Nc2ccccc2C(=O)NC2CC2)cc1 | · | · | -1 | · | 2 | 17
CCCCn1c(SCC(=O)c2ccc(O)cc2O)nc2cc(S(N)(=O)=O)ccc21 | -5 | 11 | 0 | 6 | 5 | -11
COc1ccc2nc(N3CCC(C)CC3)c(C#N)cc2c1 | -21 | 58* | 7 | -16 | 11 | 7
C=CC[C@H](CC(=O)N(CCO)Cc1ccccc1)C(=O)NC[C@H](OC(=O)[C@@H](CC=C)Cc1ccc(F)cc1)c1ccccc1 | 26 | 16 | 19 | 5 | 28 | 90*
CCc1c(C)sc(NC(=O)c2cc(-c3ccc(OC)c(OC)c3)on2)c1C#N | -21 | 7 | 2 | -24 | 8 | -1
Cc1ccc(C(=O)NCC(=O)OCC(=O)c2ccc3c(c2)NC(=O)CO3)cc1C | 7 | 26 | 1 | -3 | 2 | -5
C=CCn1c(O)c2ccc(C(=O)N=NC(=O)COc3ccccc3F)cc2c1O | -15 | 58* | -2 | -16 | 1 | 5
CCS(=O)(=O)N1CCC(C(=O)OCC(=O)c2ccc(Br)cc2)CC1 | -31 | 12 | -2 | 50* | 6 | -4
CCN(c1ccccc1)S(=O)(=O)c1ccc(C(=O)N(C)Cc2cccs2)cc1 | 10 | 13 | -1 | 2 | 11 | 49*
Cc1ccc(-c2nc(Nc3cccc(C)c3)sc2CC(=O)O)cc1 | -13 | 6 | -2 | 6 | -1 | 27
Fc1cccc(Cc2c(C3CCCCC3)nc3ccc(Br)cn23)c1 | · | · | · | · | -2 | -5
COC(=O)c1sc(N2CCN(c3ccc(Cl)cc3)CC2)nc1N | 19 | 21 | 6 | 44* | 5 | 21
O=C(CN1CCC(n2nnc3cc(F)ccc32)CC1)NC1CC1 | -19 | 5 | -1 | -7 | 0 | 2
